Results reported in ChEMBL document CHEMBL1124104, “(Acyloxy)benzophenones and (acyloxy)-4-pyrones. A new class of inhibitors of human neutrophil elastase” (J Med Chem, 1988).
Each block holds one compound with its values, some of them ahead of it.

Columns and labels:
[1] = biological target: T1, Neutrophil elastase (Homo sapiens, UniProt P08246); test: Inhibitory activity against human leukocyte elastase at 10e-5 M
T1 sequence (P08246 whole entry): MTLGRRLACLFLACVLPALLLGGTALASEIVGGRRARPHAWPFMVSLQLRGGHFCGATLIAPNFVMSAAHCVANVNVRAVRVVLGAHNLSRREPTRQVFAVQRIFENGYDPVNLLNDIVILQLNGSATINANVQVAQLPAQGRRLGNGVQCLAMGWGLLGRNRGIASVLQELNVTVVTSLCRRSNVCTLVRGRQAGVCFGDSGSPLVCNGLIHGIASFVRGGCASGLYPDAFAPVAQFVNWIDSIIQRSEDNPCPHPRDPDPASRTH
How it was run: (§1)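 HLE activity followed as rise in absorbance at 410 nm from nitroanilide release; substrate (methoxysuccinyl)Ala-Ala-Pro-Val nitroanilide at 10⁻⁴ M. Run in 0.2 M Tris, pH 8.0, 30 °C. Inhibitors and substrate dissolved in DMSO, which made up 10% of the final medium. Enzyme titrated to give 0.12 OD unit/min per 10 mm path.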

[2] = biological target: T2, Neutrophil elastase (Homo sapiens) (UniProt P08246); test: Inhibitory activity against [14C]elastin hydrolysis at 3 uM concentration and 1h.
T2 sequence (whole entry): T1 sequence (P08246 whole entry)
How it was run: (§2)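 Elastase digestion of [¹⁴C]elastin, quantitated by radiolabel release (method of Bielefeld et al.). Substrate, inhibitor and elastase were all present for the whole run, and % inhibition was read at 1, 2 and 3 h.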

[3] = biological target: T2, Neutrophil elastase (Homo sapiens); test: Inhibitory activity against [14C]elastin hydrolysis at 3 uM concentration and 2 hr.; how it was run: as §2
[4] = biological target: T2, Neutrophil elastase (Homo sapiens); test: Inhibitory activity against [14C]-Elastin hydrolysis at 3 uM concentration and 3h.; how it was run: as §2
[5] = biological target: T2, Neutrophil elastase (Homo sapiens); test: Inhibitory activity against [14C]elastin hydrolysis at 1 uM concentration and 1h.; how it was run: as §2
[6] = biological target: T2, Neutrophil elastase (Homo sapiens); test: Inhibitory activity against [14C]elastin hydrolysis at 1 uM concentration and 2 hr.; how it was run: as §2
[7] = biological target: T2, Neutrophil elastase (Homo sapiens); test: Inhibitory activity against [14C]elastin hydrolysis at 2 uM concentration and 1h.; how it was run: as §2
[8] = biological target: T2, Neutrophil elastase (Homo sapiens); test: Inhibitory activity against [14C]-Elastin hydrolysis at 2 uM concentration and 2 hr.; how it was run: as §2
[9] = biological target: T2, Neutrophil elastase (Homo sapiens); test: Inhibitory activity against [14C]-Elastin hydrolysis at 2 uM concentration and 3h.; how it was run: as §2
[10] = biological target: T1, Neutrophil elastase; test: Inhibitory activity against human leukocyte elastase at 10e-6 M
[11] = biological target: T1, Neutrophil elastase; test: Inhibitory activity against human leukocyte elastase;IA = Inactive at 10e-4 M; how it was run: as §1
[12] = biological target: T1, Neutrophil elastase; test: Inhibitory activity against human leukocyte elastase at 10e-9 M; how it was run: as §1
[13] = biological target: T2, Neutrophil elastase (Homo sapiens); test: Inhibitory activity against [14C]elastin hydrolysis at 4 uM concentration and 1h.; how it was run: as §2
[14] = biological target: T2, Neutrophil elastase (Homo sapiens); test: Inhibitory activity against [14C]elastin hydrolysis at 4 uM concentration and 2 hr.; how it was run: as §2
[15] = biological target: T2, Neutrophil elastase (Homo sapiens); test: Inhibitory activity against [14C]elastin hydrolysis at 4 uM concentration and 3h.; how it was run: as §2
[16] = biological target: T1, Neutrophil elastase; test: Inhibitory activity against human leukocyte elastase at 10e-7 M
[17] = Inhibitory activity against Hog pancreatic elastase; IA = Inactive at 10e-5 M; design: species or system Sus scrofa
[18] = Inhibitory activity against pancreatic elastase; IA = Inactive at 10e-5 M
[19] = biological target: T1, Neutrophil elastase; test: Inhibitory activity against human leukocyte elastase; No inhibition at 1x10E-2 M; how it was run: as §1
[20] = biological target: T1, Neutrophil elastase; test: Inhibitory activity against human leukocyte elastase at 10e-8 M
[21] = biological target: T2, Neutrophil elastase (Homo sapiens); test: Inhibitory activity against [14C]-Elastin hydrolysis at 0.5 uM concentration and 2 hr.; how it was run: as §2
[22] = biological target: T2, Neutrophil elastase (Homo sapiens); test: Inhibitory activity against [14C]elastin hydrolysis at 0.5 uM concentration and 3h.; how it was run: as §2
[23] = biological target: T2, Neutrophil elastase (Homo sapiens); test: Inhibitory activity against [14C]elastin hydrolysis at 1 uM concentration and 3h.; how it was run: as §2
[24] = biological target: T2, Neutrophil elastase (Homo sapiens); test: Inhibitory activity against [14C]elastin hydrolysis at 0.5 uM concentration and 1h.; how it was run: as §2
[25] = Inhibitory activity against Hog pancreatic elastase; A = Inactive at 10e-5 M; design: species or system Sus scrofa
[26] = biological target: T1, Neutrophil elastase; test: Binding affinity towards human leukocyte elastase at 10e-7 M
[27] = Inhibitory activity against pancreatic elastase; A = Inactive at 10e-5 M
[28] = Inhibitory activity against Hog pancreatic elastase;IA = Inactive at 10e-5 M; design: species or system Sus scrofa

IC50 [1]: 16000 nM
SMILES: CC(=O)Oc1ccc(C(=O)c2ccccc2)cc1

inhibition [2]: 62%
inhibition [3]: 32%
inhibition [4]: 10%
inhibition [5]: 14%
inhibition [6]: 10%
inhibition [7]: 36%
inhibition [8]: 12%
inhibition [9]: 9%
SMILES: CC(C)(C)C(=O)Oc1ccc(C(=O)c2ccccc2)c(OC(=O)C(C)(C)C)c1

IC50 [10]: 1000 nM
SMILES: CC(C)(C)C(=O)Oc1coc(COC(c2ccccc2)(c2ccccc2)c2ccccc2)cc1=O

IC50 [10]: 1900 nM
SMILES: CC(C)(C)C(=O)Oc1coc(COC(=O)c2ccc(-c3ccccc3)cc2)cc1=O

IC50 [10]: 6200 nM
SMILES: CCC(=O)Oc1ccc(C(=O)c2ccccc2)cc1

IC50 [11]: Not Active
SMILES: CC(C)(C)C(=O)Oc1coc(CO)cc1=O

IC50 [12]: 1900 nM
SMILES: C=C(C)C(=O)Oc1ccc(C(=O)c2ccccc2)cc1

IC50 [1]: 12000 nM
SMILES: CC(C(=O)O)c1cc(C(=O)c2ccccc2)ccc1OC(=O)C(C)(C)C (centres undefined)

inhibition [2]: 74%
inhibition [3]: 46%
inhibition [4]: 32%
inhibition [13]: 77%
inhibition [14]: 50%
inhibition [15]: 22%
IC50 [16]: 160 nM
inhibition [7]: 61%
inhibition [8]: 33%
inhibition [9]: 13%
SMILES: CCCCCCCC/C=C/CCCCCCCCCCCC(=O)OCc1cc(=O)c(OC(=O)C(C)(C)C)co1

IC50 [10]: 3000 nM
SMILES: CC(C)(C)C(=O)Oc1ccc(C(OC(=O)CCC(=O)O)c2ccc(OC(=O)C(C)(C)C)cc2)cc1

IC50 [10]: 1500 nM
SMILES: CC(CO)Cc1cc(C(=O)c2ccccc2)ccc1OC(=O)C(C)(C)C (centres undefined)

IC50 [16]: 130 nM
IC50 [17]: Not Active
IC50 [18]: Not Active
SMILES: CCCCCC/C=C/CCCCCCCC(=O)OCc1cc(=O)c(OC(=O)C(C)(C)C)co1

IC50 [16]: 130 nM
SMILES: CCCCCCCCCCCCCCCCCCCC(=O)OCc1cc(=O)c(OC(=O)C(C)(C)C)co1

IC50 [19]: No inhibition
SMILES: CC1(C)Cc2cc(C(=O)c3ccccc3)ccc2OC1=O

IC50 [16]: 210 nM
SMILES: CCCCCCCC/C=C/CCCCCCCCCC(=O)OCc1cc(=O)c(OC(=O)C(C)(C)C)co1

IC50 [16]: 200 nM
IC50 [17]: Not Active
IC50 [18]: Not Active
SMILES: CC(C)(C)C(=O)Oc1ccc(C(=O)OCc2cc(=O)c(OC(=O)C(C)(C)C)co2)cc1

IC50 [20]: 72 nM
SMILES: CCCCCCCCCCCCCCCCCC(=O)OCc1cc(=O)c(OC(=O)C(C)C)co1

IC50 [10]: 1400 nM
SMILES: O=C(c1ccccc1)c1ccc(OC(=O)C2CC2)cc1

inhibition [2]: 56%
inhibition [3]: 40%
inhibition [4]: 29%
inhibition [5]: 29%
inhibition [6]: 14%
inhibition [7]: 39%
inhibition [8]: 29%
inhibition [9]: 8%
SMILES: CC(C)(C)C(=O)Oc1ccc(S(=O)(=O)c2ccc(OC(=O)C(C)(C)C)cc2)cc1

IC50 [19]: No inhibition
SMILES: CC1Cc2cc(C(=O)c3ccccc3)ccc2OC1=O (centres undefined)

inhibition [21]: 19%
inhibition [22]: 6%
inhibition [5]: 45%
inhibition [6]: 63%
inhibition [23]: 47%
inhibition [7]: 81%
inhibition [8]: 81%
inhibition [9]: 76%
inhibition [24]: 20%
SMILES: CC(C)(C)C(=O)Oc1ccc(C(=O)c2ccc(OC(=O)C(C)(C)C)cc2OC(=O)C(C)(C)C)cc1

inhibition [13]: 93%
inhibition [14]: 80%
inhibition [15]: 54%
inhibition [5]: 25%
inhibition [6]: 5%
inhibition [23]: -1%
IC50 [20]: 27 nM
inhibition [7]: 36%
inhibition [8]: 16%
inhibition [9]: 1%
IC50 [25]: Not Active
Ki [26]: 70 nM
IC50 [27]: Not Active
SMILES: CC(C)(C)C(=O)Oc1ccc(C(=O)OCc2cc(=O)c(OC(=O)C(C)(C)C)co2)c(OC(=O)C(C)(C)C)c1

IC50 [16]: 600 nM
SMILES: CCCCCCCCCCCCC(C)(C)C(=O)OCc1cc(=O)c(OC(=O)C(C)(C)C)co1

IC50 [28]: Not Active
inhibition [2]: 67%
inhibition [3]: 39%
inhibition [4]: 13%
inhibition [13]: 79%
inhibition [14]: 53%
inhibition [15]: 21%
IC50 [16]: 100 nM
inhibition [7]: 57%
inhibition [8]: 21%
inhibition [9]: 9%
IC50 [18]: Not Active
SMILES: CCCCCCCCCCCCCCCCCC(=O)OCc1cc(=O)c(OC(=O)C(C)(C)C)co1

IC50 [16]: 300 nM
SMILES: CCCCCCCC/C=C/CCCCCCCC(=O)OCc1cc(=O)c(OC(=O)C(C)(C)C)co1

IC50 [10]: 8400 nM
SMILES: Cc1cc(C)c(C(=O)OCc2cc(=O)c(OC(=O)C(C)(C)C)co2)c(C)c1
